ABCB6 inh MLPCN = blocks the human ABCB6 transporter; Q9NP58; K562-ABCB6 porphyrin accumulation, flow cytometry, 1 h; hits give low values; fluorescence ratio to DMSO, % at 10 µM; actives 0.19% (n = 360,000); AID 602162;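 active = fluorescence ratio to DMSO below 75%, the collection mean minus 3 SD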;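 also: signal is porphyrin accumulated inside mitochondria; 100% equals median channel fluorescence of DMSO control wells; lower ratio means ABCB6 inhibition with less porphyrin fluorescence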
Target sequence (Q9NP58 whole entry, looked up): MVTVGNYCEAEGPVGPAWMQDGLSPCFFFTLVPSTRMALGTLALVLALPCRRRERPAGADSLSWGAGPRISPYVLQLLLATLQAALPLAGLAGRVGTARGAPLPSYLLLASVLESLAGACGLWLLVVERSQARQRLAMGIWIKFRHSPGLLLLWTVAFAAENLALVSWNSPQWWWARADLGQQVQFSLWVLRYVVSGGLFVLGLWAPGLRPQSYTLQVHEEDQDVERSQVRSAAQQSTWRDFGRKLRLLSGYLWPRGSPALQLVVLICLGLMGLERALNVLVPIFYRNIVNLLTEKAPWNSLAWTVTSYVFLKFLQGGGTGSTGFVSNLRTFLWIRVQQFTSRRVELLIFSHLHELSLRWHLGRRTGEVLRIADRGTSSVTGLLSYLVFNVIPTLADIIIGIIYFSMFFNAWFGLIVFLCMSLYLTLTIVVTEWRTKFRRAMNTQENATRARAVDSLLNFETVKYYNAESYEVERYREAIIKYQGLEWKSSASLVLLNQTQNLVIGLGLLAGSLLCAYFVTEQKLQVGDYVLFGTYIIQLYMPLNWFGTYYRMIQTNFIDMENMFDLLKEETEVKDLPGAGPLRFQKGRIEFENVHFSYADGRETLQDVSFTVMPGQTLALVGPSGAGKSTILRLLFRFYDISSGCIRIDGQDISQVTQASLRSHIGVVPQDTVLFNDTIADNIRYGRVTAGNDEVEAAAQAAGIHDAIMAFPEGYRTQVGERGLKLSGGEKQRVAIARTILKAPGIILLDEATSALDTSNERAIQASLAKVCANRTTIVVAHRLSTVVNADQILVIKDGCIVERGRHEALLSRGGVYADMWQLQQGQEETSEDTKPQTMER
V-ATPase pH = regulators of yeast V-ATPase proton transport; S. cerevisiae, pHLuorin cytosolic pH fluorescence; response, % at 10 µM; actives 0.37% (n = 350,000); in the data active = response mostly above about 7.3%, no sharp cut-off; inactive = mostly below about 5.4%; also: actives read high
p-CIP stab down = compounds decreasing mouse p/CIP protein stability; Q05BA5; F442A p/CIP-EGFP cells, EGFP fluorescence, 16 h; decrease of EGFP signal, % at 10 µM; actives 0.01% (n = 290,000); AID 1984;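 active = EGFP signal decrease of at least 30% at 10 µM or well 3 SD below plate mean, unless failing retest; inactive = the rest, including hits failing retest or dose response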
Dynein cargo inh = dynein cargo transport inhibition | 3617.4 mouse cells, GR-EGFP nuclear translocation imaging; test concentration mostly 20 µM; stimulated with dexamethasone, 1 µM; hits give low values | z-score, hits read low | actives 0.47% (n = 220,000);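 active = plate z-score of nuclear minus cytoplasmic receptor signal below a set negative limit, without overly bright fluorescence or cell loss, cut at about -3.5 in these data, passing the limit was not always enough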;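 also: z-score of nuclear minus cytoplasmic ring GR-EGFP intensity difference per well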
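medium = tetracycline-free induction medium containing charcoal-stripped FBS | probe or stimulus = dexamethasone, 1.0 µM final | timing = 48 h induction, then 1 h compound, then 30 min agonist, 37 °C | detection = automated 10x imaging of fixed Hoechst-stained cells | read-out basis = nuclear versus cytoplasmic GR-EGFP signal, averaged per well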
KCC2 mod = modulators of human KCC2 chloride dependent transport; Q9H2X9; KCC2 cells, thallium flux FluoZin-2 fluorescence; B-score of Tl+ flux slope (higher = more flux/activation; lower = inhibition) at 10 µM; actives 2.2% (n = 190,000);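 active = thallium flux slope and its plate-corrected score both differing from the plate sample mean at a set confidence after two filtering rounds, in either direction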;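 also: slope of fluorescence scaled to starting intensity during 10 to 20 s after thallium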
* hit, by the source's call; nt = no result given. Many of the other results were omitted from the sample, so hits are more common in it than they were.

SMILES	ABCB6 inh MLPCN	V-ATPase pH	p-CIP stab down	Dynein cargo inh	KCC2 mod
COc1ccc(C(=O)N2CC(=O)N(CCc3ccccc3)C(=O)C2)cc1OC	96.0	2.2	-1.9	-0.4	0.39
O=C(NC(=S)Nc1ccccn1)c1cc(-c2ccccc2)nc2ccccc12	93.0	4.3	-21.1	-0.68	21.9*
CCC1(CC)Cc2ccccc2-c2nc(-c3ccccc3)oc(=O)c21	70.0*	-4.8	-2.3	0.631	nt
O=C(N/N=C/c1ccccc1Cl)C1CC1	100.0	-3.8	-2.9	nt	nt
Cc1ccc(S(=O)(=O)c2ccc([N+](=O)[O-])o2)cc1	50.0*	4.7	nt	nt	nt
Cc1nnc(SCC(=O)Nc2ccc(N3CCOCC3)cc2)n1Cc1ccccc1	95.0	23.1*	nt	nt	nt
Cc1ccc(S(=O)(=O)N2CCOCC2)cc1NC(=O)CNc1ccccc1N1CCCC1=O	105.0	22.0*	nt	nt	nt
O=[N+]([O-])c1cc2no[n+]([O-])c2cc1N1CCCCC1	119.0	42.1*	nt	nt	nt
COc1ccc2nc(N3C(=O)/C(=C/c4ccccc4)NC3=S)sc2c1	124.0	1.9	-16.1	-0.291	75.5*
CC(=O)N1CCN(c2ccccc2NC(=O)c2cc(Br)ccc2Cl)CC1	96.0	18.3*	-13.8	1.35	nt
CN(Cc1cnn(-c2ccccc2)c1)C(=O)c1cccc(S(=O)(=O)Nc2ccccc2F)c1	94.0	nt	nt	nt	nt
CCOC(=O)C1=C(C)Nc2nnnn2C1c1c[nH]c2ccccc12 (stereo not drawn)	nt	nt	-1.4	-0.843	0.682
O=C(Cc1c(Cl)cccc1Cl)OCC(=O)N1CCc2ccccc2C1	99.0	0.9	-5.8	0.205	-0.715
COc1ccc(CCNc2oc(COc3ccc(Br)cc3)nc2C#N)cc1OC	94.0	10.0*	0.5	-0.878	nt
CC(=O)Nc1ccc(S(=O)(=O)NCCC(=O)NCc2ccncc2)cc1	103.0	-3.3	nt	nt	nt
CNC(C)C(=O)NC(C(=O)N1CCCC1C(=O)Nc1ccc2ncccc2c1)C(C)C (stereo not drawn)	97.0	6.3	nt	nt	nt
CC1(C)CC(=O)C=C(Nc2ccc(F)cc2)C1	100.0	13.9*	7.6	-0.489	0.202
O=C(CN1CCN(Cc2ccccc2)CC1)Nc1cccc(Cl)c1Cl	76.0	-0.4	nt	nt	nt
CC(C)c1ccc(S(=O)(=O)/N=C2/C=C(Sc3ncn[nH]3)C(=O)c3ccccc32)cc1	102.0	1.5	-3.0	-5.27*	1.66
CC(=O)Nc1ccc(S(=O)(=O)NCCC(=O)NCCCc2ccccc2)cc1	96.0	-3.4	nt	nt	nt
CCNC(=O)C1CCCN(Cc2cc(-c3ccccc3)on2)CC1 (stereo not drawn)	102.0	nt	nt	nt	nt
CCN(CC)CCNC(=O)c1ccc(CS(=O)(=O)c2ccccc2C)o1	97.0	-1.4	-1.1	nt	nt
CCCCC(=O)NC(=S)NNC(=O)CCc1ccccc1	95.0	2.5	-0.3	-0.488	6.86
CC(C)N1CCC(C)(C(=O)Nc2cccc(Oc3ccccc3)c2)C1 (stereo not drawn)	101.0	nt	nt	nt	nt
COc1cc(C(=O)Nc2nnc(C)s2)c([N+](=O)[O-])cc1OC	101.0	1.9	5.4	-0.411	0.657
SMILES	ABCB6 inh MLPCN	V-ATPase pH	p-CIP stab down	Dynein cargo inh	KCC2 mod
Cc1ccc([C@H]2N[C@]3(CCCN(Cc4ccc(C(F)(F)F)cc4)C3=O)[C@H]3C(=O)N(Cc4ccccc4)C(=O)[C@@H]23)cc1	101.0	1.4	nt	nt	nt
O=C(Nc1ccc2ccccc2c1)c1cnccn1	97.0	-2.5	7.6	0.852	nt
CC(=O)Oc1ccc(N(C(C)=O)S(=O)(=O)c2ccc(Cl)cc2)c2ccccc12	103.0	18.3*	1.7	nt	nt
COc1ccc(S(=O)(=O)N2CCC(C(=O)N3CCc4ccccc4C3)CC2)cc1	103.0	-2.0	1.3	2.89	-3.96*
Cc1ccc(-n2nnnc2SCC(=O)NC2CCS(=O)(=O)C2)c(C)c1 (stereo not drawn)	97.0	-2.2	nt	nt	nt
Nc1nc2c(s1)CCc1c-2cnn1-c1ccccc1	124.0	-2.4	-14.2	-6.01*	nt
CCCCN(C)CCNS(=O)(=O)c1ccc2c(c1)n(C)c(=O)c(=O)n2C	105.0	18.1*	13.6	1.69	0.603
O=S(=O)(c1ccc(F)cc1)N1CCN(CC(O)COCc2ccccc2)CC1 (stereo not drawn)	92.0	-1.2	nt	nt	nt
COc1ccc(N2CSC3=C(C#N)C(c4cc(OC)ccc4OC)CC(=O)N3C2)c(OC)c1 (stereo not drawn)	74.0*	-0.6	-1.3	0.0306	-0.175
COC(=O)c1ccc(-n2cc(-c3ccc(OC)cc3)[nH]c2=S)cc1	100.0	7.2	-0.8	0.192	8.83*

Screens (PubChem BioAssay)
